Activity calls are given as the source filed them.
Assays:
Rattus norvegicus [1] = experiment: Antinociceptive activity in Sprague-Dawley rat at 0.2 mg/kg, ip after 15 mins by tail flick test; type: functional; conditions: route intraperitoneal
How it was run: (§1)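 Male Sprague-Dawley rats, housed singly at 21 °C on a 12 h light-dark cycle, tested in the light phase. Drug given ip in saline (100-500 µL). Tail flick: radiant heat from a 300 W bulb focused on the tail tip, withdrawal latency recorded. Pre-drug responders above 75% of cut-off excluded. Testing was blinded. Results are %MPE at 15 and 30 min and duration (h), mean of 12 animals, Mann-Whitney U-test.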

Rattus norvegicus [2] = experiment: Antinociceptive activity in Sprague-Dawley rat assessed as duration of antinociception at 0.01 mg/kg, ip by tail flick test; type: functional; conditions: route intraperitoneal; how it was run: as §1
Rattus norvegicus [3] = experiment: Antinociceptive activity in Sprague-Dawley rat at 0.02 mg/kg, ip after 30 mins by tail flick test; type: functional; conditions: route intraperitoneal; how it was run: as §1
Rattus norvegicus [4] = experiment: Antinociceptive activity in Sprague-Dawley rat assessed as duration of antinociception at 0.1 mg/kg, ip by tail flick test; type: functional; conditions: route intraperitoneal; how it was run: as §1
Rattus norvegicus [5] = experiment: Antinociceptive activity in Sprague-Dawley rat at 0.01 mg/kg, ip after 30 mins by tail flick test; type: functional; conditions: route intraperitoneal; how it was run: as §1
Rattus norvegicus [6] = organism: Rattus norvegicus; experiment: Toxicity in Sprague-Dawley rat assessed as body weight loss; type: organism-based; conditions: in vivo
Rattus norvegicus [7] = experiment: Antinociceptive activity in Sprague-Dawley rat at 5 mg/kg, ip administered once daily for 9 days measured daily after 30 mins by tail flick test; type: functional; conditions: route intraperitoneal
How it was run: (§2)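 Separate groups of male Sprague-Dawley rats (250-300 g) dosed ip once daily for 9 consecutive days. Tail flick latency (radiant heat to tail tip) measured daily 30 min after each injection. Response expressed as %MPE.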

Rattus norvegicus [8] = experiment: Antinociceptive activity in Sprague-Dawley rat assessed as duration of antinociception at 0.5 mg/kg, ip by tail flick test; type: functional; conditions: route intraperitoneal; how it was run: as §1
[9] = target: Mu-type opioid receptor (Rattus norvegicus) (UniProt P33535); conditions: HEK293
Rattus norvegicus [10] = experiment: Antinociceptive activity in Sprague-Dawley rat at 0.05 mg/kg, ip after 15 mins by tail flick test; type: functional; conditions: route intraperitoneal; how it was run: as §1
Rattus norvegicus [11] = experiment: Antinociceptive activity in Sprague-Dawley rat assessed as duration of antinociception at 1 mg/kg, ip by tail flick test; type: functional; conditions: route intraperitoneal; how it was run: as §1
Rattus norvegicus [12] = experiment: Antinociceptive activity in Sprague-Dawley rat at 5 mg/kg, ip after 30 mins by tail flick test; type: functional; conditions: for MPE: route intraperitoneal; how it was run: as §1
Rattus norvegicus [13] = experiment: Toxicity in Sprague-Dawley rat assessed as depression of mean arterial blood pressure at 1 mg/kg, iv administered for 60 secs measured for 30 mins; type: organism-based; set-up: dose 1 mg/kg, route intravenous; conditions: in vivo, 0.5 h
How it was run: (§3)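 Male Sprague-Dawley rats (250-300 g) under urethane anaesthesia (1.25 g/kg ip), kept at 37 °C, tracheotomised, with carotid and jugular cannulae. After ≥1 h stabilisation and a saline infusion, drug was given iv in saline over 60 ± 20 s. MAP, SAP, DAP and HR recorded for 30 min as % change from time zero. Student's t test and Newman-Keuls.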

Rattus norvegicus [14] = experiment: Antinociceptive activity in Sprague-Dawley rat at 0.1 mg/kg, ip administered once daily for 9 days measured daily after 30 mins by tail flick test; type: functional; conditions: route intraperitoneal; how it was run: as §2
Rattus norvegicus [15] = experiment: Antinociceptive activity in Sprague-Dawley rat assessed as effect on mechanical nociceptive threshold at 1 to 5 mg/kg, ip after 30 mins by paw pressure test; type: functional, organism-based
How it was run: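 Male Sprague-Dawley rats, drug given ip in saline. Paw pressure test run before tail flick in each animal. Operator blinded to treatment. Rats with pre-drug responses above 75% of cut-off excluded. Read-out taken 30 min post-injection. Statistics by Mann-Whitney U-test.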

Rattus norvegicus [16] = experiment: Antinociceptive activity in Sprague-Dawley rat assessed as duration of antinociception at 0.05 mg/kg, ip by tail flick test; type: functional; conditions: route intraperitoneal; how it was run: as §1
Rattus norvegicus [17] = experiment: Antinociceptive activity in Sprague-Dawley rat at 0.1 mg/kg, ip after 30 mins by tail flick test; type: functional; conditions: route intraperitoneal; how it was run: as §1
Rattus norvegicus [18] = experiment: Antinociceptive activity in Sprague-Dawley rat assessed as duration of antinociception at 5 mg/kg, ip by tail flick test; type: functional; conditions: route intraperitoneal; how it was run: as §1
Rattus norvegicus [19] = experiment: Antinociceptive activity in Sprague-Dawley rat at 0.2 mg/kg, ip after 30 mins by tail flick test; type: functional; conditions: route intraperitoneal; how it was run: as §1
Rattus norvegicus [20] = experiment: Antinociceptive activity in Sprague-Dawley rat at 1 mg/kg, ip after 30 mins by tail flick test; type: functional; conditions: for MPE: route intraperitoneal; how it was run: as §1
Rattus norvegicus [21] = experiment: Antinociceptive activity in Sprague-Dawley rat at 0.05 mg/kg, ip administered once daily for 9 days measured daily after 30 mins by tail flick test; type: functional; conditions: route intraperitoneal; how it was run: as §2
Rattus norvegicus [22] = experiment: Antinociceptive activity in Sprague-Dawley rat at 1 mg/kg, ip administered once daily for 9 days measured daily after 30 mins by tail flick test; type: functional; conditions: route intraperitoneal; how it was run: as §2
Rattus norvegicus [23] = experiment: Antinociceptive activity in ip dosed Sprague-Dawley rat at after 30 mins by tail flick test; type: functional, organism-based; how it was run: as §1
Rattus norvegicus [24] = experiment: Antinociceptive activity in Sprague-Dawley rat assessed as duration of antinociception at 0.2 mg/kg, ip by tail flick test; type: functional; conditions: route intraperitoneal; how it was run: as §1
Rattus norvegicus [25] = experiment: Antinociceptive activity in Sprague-Dawley rat at 0.05 mg/kg, ip after 30 mins by tail flick test; type: functional; conditions: route intraperitoneal; how it was run: as §1
Rattus norvegicus [26] = experiment: Antinociceptive activity in Sprague-Dawley rat at 0.01 to 5 mg/kg, ip by tail flick test in presence of naloxone; type: functional, organism-based
How it was run: (§4)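 Antinociception in male Sprague-Dawley rats given drug ip in saline and measured by tail flick or paw pressure. Reversal tested with naloxone, stated as 5 mg/kg ip in the table footnote and as 0.1 mg/kg in the text.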

Rattus norvegicus [27] = experiment: Toxicity in Sprague-Dawley rat assessed as depression of heart rate at 1 mg/kg, iv administered for 60 secs measured for 30 mins; type: organism-based; set-up: dose 1 mg/kg, route intravenous; conditions: in vivo, 0.5 h; how it was run: as §3
Rattus norvegicus [28] = experiment: Antinociceptive activity in Sprague-Dawley rat at 0.1 mg/kg, ip after 15 mins by tail flick test; type: functional; conditions: route intraperitoneal; how it was run: as §1
Rattus norvegicus [29] = experiment: Antinociceptive activity in Sprague-Dawley rat at 0.5 mg/kg, ip after 30 mins by tail flick test; type: functional; conditions: route intraperitoneal; how it was run: as §1
Rattus norvegicus [30] = experiment: Antinociceptive activity in Sprague-Dawley rat assessed as duration of antinociception at 0.02 mg/kg, ip by tail flick test; type: functional; conditions: route intraperitoneal; how it was run: as §1
Rattus norvegicus [31] = experiment: Antinociceptive activity in Sprague-Dawley rat at 0.02 mg/kg, ip after 15 mins by tail flick test; type: functional; conditions: route intraperitoneal; how it was run: as §1
Rattus norvegicus [32] = experiment: Antinociceptive activity in Sprague-Dawley rat at 1 mg/kg, ip after 15 mins by tail flick test; type: functional; conditions: route intraperitoneal; how it was run: as §1
Rattus norvegicus [33] = experiment: Antinociceptive activity in Sprague-Dawley rat assessed as effect on mechanical nociceptive threshold at 1 to 5 mg/kg, ip by paw pressure test in presence of naloxone; type: functional, organism-based; how it was run: as §4
Rattus norvegicus [34] = experiment: Antinociceptive activity in Sprague-Dawley rat at 5 mg/kg, ip after 15 mins by tail flick test; type: functional; conditions: route intraperitoneal; how it was run: as §1
Rattus norvegicus [35] = experiment: Antinociceptive activity in Sprague-Dawley rat at 0.5 mg/kg, ip after 15 mins by tail flick test; type: functional; conditions: route intraperitoneal; how it was run: as §1
Rattus norvegicus [36] = experiment: Toxicity in Sprague-Dawley rat assessed as depression of mean arterial blood pressure at 5 mg/kg, iv administered for 60 secs measured for 30 mins; type: organism-based; set-up: dose 5 mg/kg, route intravenous; conditions: in vivo, 0.5 h; how it was run: as §3
Rattus norvegicus [37] = experiment: Toxicity in Sprague-Dawley rat assessed as depression of heart rate at 5 mg/kg, iv administered for 60 secs measured for 30 mins; type: organism-based; set-up: dose 5 mg/kg, route intravenous; conditions: in vivo, 0.5 h; how it was run: as §3

Sequence of Mu-type opioid receptor (Rattus norvegicus) (P33535 whole entry): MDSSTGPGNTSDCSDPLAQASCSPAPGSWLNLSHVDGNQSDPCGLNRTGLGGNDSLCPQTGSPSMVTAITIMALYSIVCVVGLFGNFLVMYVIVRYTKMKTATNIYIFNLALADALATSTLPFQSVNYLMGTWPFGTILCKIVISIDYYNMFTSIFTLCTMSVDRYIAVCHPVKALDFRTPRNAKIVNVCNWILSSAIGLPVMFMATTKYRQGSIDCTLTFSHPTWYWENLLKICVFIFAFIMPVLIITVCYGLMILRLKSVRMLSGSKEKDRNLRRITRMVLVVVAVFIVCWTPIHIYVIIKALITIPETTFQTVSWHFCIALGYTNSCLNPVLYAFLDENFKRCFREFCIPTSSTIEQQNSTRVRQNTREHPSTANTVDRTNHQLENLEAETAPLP

Work on `CN1CC[C@]23c4c5ccc(O)c4O[C@H]2[C@@H](O[C@H]2O[C@H](CO)[C@@H](O)[C@H](O)[C@@H]2O)C=C[C@H]3[C@H]1C5` yielded an MPE (Rattus norvegicus [1]) of 57%, a Time (Rattus norvegicus [2]) of 2 h and an MPE (Rattus norvegicus [3]) of 51%. For the same compound, the Time (Rattus norvegicus [4]) was 5 h, the MPE (Rattus norvegicus [5]) was 22% and the Activity (Rattus norvegicus [6]) was “Non-toxic”. It also gave an MPE (Rattus norvegicus [7]) of 100%, a Time (Rattus norvegicus [8]) of 5 h and a KiH [9] of 1.7 nM. For the same compound, the KiL [9] was 55 nM, the MPE (Rattus norvegicus [10]) was 56% and the Time (Rattus norvegicus [11]) was 5 h. The MPE (Rattus norvegicus [12]) was 100%, the Activity (Rattus norvegicus [13]) was “Non-toxic” and the Activity (Rattus norvegicus [14]) was 100%. The Activity (Rattus norvegicus [15]) was “Active”, the Time (Rattus norvegicus [16]) was 5 h and the MPE (Rattus norvegicus [17]) was 100%. For the same compound, the Time (Rattus norvegicus [18]) was 5 h, the MPE (Rattus norvegicus [19]) was 100% and the MPE (Rattus norvegicus [20]) was 100%. The MPE (Rattus norvegicus [21]) was 55%, the MPE (Rattus norvegicus [22]) was 100% and the IC50 (Rattus norvegicus [23]) was 0.02 mg/kg. The Time (Rattus norvegicus [24]) was 5 h, the MPE (Rattus norvegicus [25]) was 84% and the Activity (Rattus norvegicus [26]) was “inactive”. For the same compound, the Activity (Rattus norvegicus [27]) was “Non-toxic”, the MPE (Rattus norvegicus [28]) was 50% and the MPE (Rattus norvegicus [29]) was 100%. It also gave a Time (Rattus norvegicus [30]) of 3.5 h, an MPE (Rattus norvegicus [31]) of 19% and an MPE (Rattus norvegicus [32]) of 56%. The Activity (Rattus norvegicus [33]) was “inactive”, the MPE (Rattus norvegicus [34]) was 83% and the MPE (Rattus norvegicus [35]) was 54%.

For `CN1CC[C@]23c4c5ccc(O)c4O[C@H]2[C@@H](O[C@@H]2O[C@H](C(=O)O)[C@@H](O)[C@H](O)[C@H]2O)C=C[C@H]3[C@H]1C5`, the Activity (Rattus norvegicus [12]) was “Active”, the Activity (Rattus norvegicus [15]) was “Active” and the Activity (Rattus norvegicus [20]) was “Active”.

`CN1CC[C@]23c4c5ccc(O)c4O[C@H]2[C@@H](O)C=C[C@H]3[C@H]1C5` [MORPHINE] was tested, and the Activity (Rattus norvegicus [13]) was “Non-toxic”, the MPE (Rattus norvegicus [20]) was 35% and the Activity (Rattus norvegicus [36]) was “Toxic”. The Activity (Rattus norvegicus [37]) was “Toxic”.

For `CN1CC[C@]23c4c5ccc(O)c4O[C@H]2[C@@H](O)C=C[C@H]3[C@H]1C5`, the KiH [9] was 2.5 nM, the KiL [9] was 113 nM and the Activity (Rattus norvegicus [15]) was “Active”.

`CN1CC[C@]23c4c5ccc(O)c4O[C@H]2[C@@H](O)C=C[C@H]3[C@H]1C5.CN1CC[C@]23c4c5ccc(O)c4O[C@H]2[C@@H](O)C=C[C@H]3[C@H]1C5.O=S(=O)(O)O` gave an MPE (Rattus norvegicus [12]) of 72%, a Time (Rattus norvegicus [18]) of 2.5 h and an MPE (Rattus norvegicus [34]) of 45%.

From ChEMBL document CHEMBL1138464, “Synthesis, conformation, and biological characterization of a sugar derivative of morphine that is a potent, long-lasting, and nontolerant antinociceptive” (J Med Chem, 2009)
